FGF22 binding: shifts melting point of recombinant human FGF22. actives 1.5% (n = 340,000). activity (Tm shift, normalised), % at 9.99 µM. Q9HCT0. recombinant FGF22 thermal shift, SYPRO orange fluorescence; percent of sucrose octasulfate shift, DMSO zero;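 active means mean Tm shift, scaled 0 neutral to 100 positive control, at about 1.3% or above, every replicate too, limit read from the data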
Target sequence (Q9HCT0 whole entry, looked up): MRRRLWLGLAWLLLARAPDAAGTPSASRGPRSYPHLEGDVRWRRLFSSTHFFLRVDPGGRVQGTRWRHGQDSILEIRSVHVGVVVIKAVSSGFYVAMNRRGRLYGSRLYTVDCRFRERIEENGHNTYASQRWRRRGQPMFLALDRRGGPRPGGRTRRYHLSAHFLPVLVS
Efflux pump mplx: antifungal efflux pump inhibition, Nile Red retention. S. cerevisiae Candida pump triplex. inhibition, % at 10 µM. actives 0.44% (n = 330,000). AID 485275;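 active means plate passing quality check with inhibition over a set limit, or well fluorescence over plate mean plus 4 SD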;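 further: Nile Red retained in pooled yeast measured as flow cytometry median fluorescence; higher means more Nile Red kept so more efflux inhibition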
ARFGAP1 inhibitor: rat ARFGAP1 inhibition | inhibition, % at 16.5 µM | Q62848 | Arfgap1-stimulated ARF1 GTP hydrolysis, GDP FP detection | actives 0.26% (n = 360,000);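 active means inhibition above a per-plate limit, mean inhibition of low control wells plus 3 SD, cut at about 25% in these data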
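Replicates: Single well per compound | Assay system: Truncated rat Arfgap1 GAP domain | Control set: No-Arfgap1 wells (100%) versus DMSO full-reaction wells (0%) | Times: Enzyme reaction 120 min at 25 °C after 20 min preincubation | Reagent: Human ARF1(Δ1-17)-GTP substrate | Measured by: Tracer-displacement fluorescence polarization with EDTA stop, 620/688 nm | Measure: Percent inhibition of Arfgap1-stimulated GTP hydrolysis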
Rtt109 Vps75: inhibitors of Candida albicans Rtt109/Vps75 histone acetyltransferase; AID 540336; actives 0.16% (n = 330,000); inhibition, % at 34.9 µM; purified Rtt109/Vps75, ThioGlo CoA-SH fluorescence, 4 h;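 active means inhibition of at least 50% in every replicate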
Target sequence (Q5AAJ8 whole entry, looked up): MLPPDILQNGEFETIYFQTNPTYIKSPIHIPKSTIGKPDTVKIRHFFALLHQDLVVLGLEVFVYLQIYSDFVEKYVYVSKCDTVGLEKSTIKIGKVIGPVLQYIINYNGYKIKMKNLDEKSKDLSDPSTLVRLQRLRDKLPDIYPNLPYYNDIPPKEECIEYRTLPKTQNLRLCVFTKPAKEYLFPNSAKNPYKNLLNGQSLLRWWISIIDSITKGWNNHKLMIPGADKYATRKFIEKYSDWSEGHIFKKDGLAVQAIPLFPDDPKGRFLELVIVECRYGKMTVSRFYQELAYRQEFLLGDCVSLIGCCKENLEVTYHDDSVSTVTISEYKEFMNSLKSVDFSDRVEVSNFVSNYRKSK
ASAP1 GAP inh: ASAP1 ArfGAP inhibition; actives 0.19% (n = 360,000); AID 624377; Q9ULH1; inhibition, % at 16.5 µM; ASAP1-stimulated ARF1 GTP hydrolysis, GDP FP detection; in the data active means inhibition above about 25%
Of the large screens only hits and unclear results are named; the others gave an inactive call. Compounds with a hit are over-represented: about 1.9% of the library has one in this group of screens.

Cc1ccc(CN2CCC(CO)(CC3CCCCO3)CC2)o1 (configuration not stated)	none
O=C(COc1ccc2c(c1)oc(=O)c1ccccc12)N[C@@H](Cc1ccccc1)C(=O)O	none
Fc1ccc(NC(=S)Nc2ccc(Br)cc2)cc1	Rtt109 Vps75 54.9 (no result: FGF22 binding)
CCOC(=O)N1CCN(c2c(NCCc3ccc(C)cc3)c(=O)c2=O)CC1	none
COc1ccccc1C(=O)NCC(=O)N1CCN(C/C=C/c2ccccc2)CC1	none
CC(=O)c1cccc(S(=O)(=O)N2CCC(C(=O)Oc3ccc(-c4nnco4)cc3)CC2)c1	none
Cc1cc(F)ccc1NC(=O)Nc1ccc2c(c1)OCO2	none
Cc1cc(C(C)(C)CC(C)(C)C)ccc1OCCOCC[N+](C)(C)Cc1ccccc1	Rtt109 Vps75 56.0
COc1ccc(C(CC(=O)NCCN2CCOCC2)NS(=O)(=O)c2ccc(C)cc2)cc1 (configuration not stated)	none
CC1CC2(C)Oc3ccccc3CC2C(C)C1CNCCCN(C)C (configuration not stated)	FGF22 binding 43
O=S(=O)(Nc1cc(S(=O)(=O)N2CCOCC2)ccc1N1CCOCC1)c1ccc2c(c1)OCCO2	FGF22 binding 44
CCOC(=O)C1=C(C)NC(=S)NC1c1ccc(C)s1 (configuration not stated)	none
Nc1c2c(nc3ccccc13)N(C1CCCCC1)CC2	none (no result: FGF22 binding)
CCOC(=O)C(=O)Cc1cccnn1	FGF22 binding 43 (no result: Efflux pump mplx)
CCCC#Cc1ccc2c(c1)O[C@@H](CN(C)C(=O)c1cnccn1)[C@@H](C)CN([C@H](C)CO)S2(=O)=O	none (no result: Efflux pump mplx, ARFGAP1 inhibitor, Rtt109 Vps75, ASAP1 GAP inh)
O=c1nc(N/N=C/c2ccccn2)cn[nH]1	FGF22 binding 44
COc1ccccc1CNC(=O)C[C@H]1CC[C@@H]2[C@H](COC[C@@H](O)CN2C(=O)Nc2ccc(C(F)(F)F)cc2)O1	none (no result: Efflux pump mplx, ARFGAP1 inhibitor, Rtt109 Vps75, ASAP1 GAP inh)
CCOC(=O)Cn1c(C)[n+](CC(=O)c2ccccc2)c2ccccc21	Rtt109 Vps75 54.7
c1cncc(CNc2ncnc3ccc(-c4cccnc4)cc23)c1	FGF22 binding 44.8
O=C(NN=C1CCCCCC1)c1ccc2c(c1)OCO2	FGF22 binding 43.1
CCCNC(=O)N1CC(=O)N2[C@@H](CO)[C@H](c3ccc(C#Cc4cccc(OC)c4)cc3)[C@@H]2C1	none (no result: Efflux pump mplx, ARFGAP1 inhibitor, Rtt109 Vps75, ASAP1 GAP inh)
CCCNC(=O)c1cc(C2CCCCN2C(=O)c2ccc3c(c2)CCO3)on1 (configuration not stated)	FGF22 binding 43 (no result: Efflux pump mplx, Rtt109 Vps75)
CCOC(=O)C1(CCOC)CCN(Cc2ccncc2)CC1	FGF22 binding 43
Cc1cc2ccccc2nc1SCC(=O)NC1CCCC1	FGF22 binding 43
COc1ccc(CC(=O)Nc2cc(S(=O)(=O)N3CCOCC3)ccc2N2CCOCC2)cc1	FGF22 binding 43
CCOCCCNCc1cn(-c2ccc(F)cc2F)nc1-c1ccccc1C	FGF22 binding 43
COc1ccc(/C=N/NS(=O)(=O)c2ccc(F)cc2)cc1COc1cc(F)ccc1[N+](=O)[O-]	none
COC(=O)c1cc(C(=O)Nc2nnc(CC(C)(C)C)s2)cc([N+](=O)[O-])c1	none (no result: FGF22 binding)
COc1cc(C(=O)NCCc2cc3c(OC)ccc(OC)c3[nH]c2=O)cc(OC)c1OC	none
CN(C)S(=O)(=O)n1cc(/C=C(\NC(=O)c2ccccc2)C(=O)N2CCCC2)c2ccccc21	Rtt109 Vps75 74
Nc1c(C(=O)Nc2nccs2)sc2nc(-c3cccs3)cc(C(F)(F)F)c12	none (no result: FGF22 binding)
CC(C)(C)NC(=O)CSc1nc(N)c(NC(=O)c2ccccc2F)c(=O)[nH]1	FGF22 binding 44
O=C(O)CC1(CC(=O)Nc2ccc(F)cc2F)CCCCC1	none (no result: Rtt109 Vps75)
C=C(C)COc1ccc(-c2ncncc2-c2ccc(Cl)cc2)c(O)c1	none
Cn1c(=O)c2c(ncn2CC(COCc2ccc(Cl)cc2)OCc2ccc(Cl)cc2)n(C)c1=O (configuration not stated)	none (no result: FGF22 binding)
Cc1ccc(NC(=O)CN(C)C(=O)c2ccc(S(=O)(=O)N(C)c3ccccc3)cc2)cc1	FGF22 binding 43
COc1ccc(C2(CNC(=O)C(=O)Nc3ccc(C)cc3)CCOCC2)cc1	FGF22 binding 43
O=C(O)CNS(=O)(=O)c1ccc2[nH]c(=O)c(=O)[nH]c2c1	none

Assay outcomes deposited in PubChem BioAssay by several laboratories.
